Test results as given in ChEMBL document CHEMBL2390854, “Green synthesis of tetrahydropyrimidine analogues and evaluation of their antimicrobial activity” (2013).
Values after ≈ are worked out from the molar mass of the structure shown.

Columns and labels:
[1] = system: Candida albicans; assay: Antifungal activity against Candida albicans NCIM 3471 by agar dilution method; assay type: functional
Outline: (§1)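 MIC determined by standard agar dilution per CLSI guidelines. Fluconazole and miconazole were reference drugs, and dimethyl sulfoxide was the solvent control.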

[2] = system: Staphylococcus aureus; assay: Antibacterial activity against Staphylococcus aureus NCIM 2901 by broth dilution method; assay type: functional
Outline: (§2)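 MIC by broth dilution following CLSI guidelines. Ciprofloxacin and ampicillin served as reference drugs.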

[3] = system: Escherichia coli; assay: Antibacterial activity against Escherichia coli NCIM 2256 by broth dilution method; assay type: functional; outline: as §2
[4] = system: Escherichia coli; assay: Antibacterial activity against Escherichia coli NCIM 2256 by broth dilution method
[5] = system: Aspergillus niger; assay: Antifungal activity against Aspergillus niger NCIM 1196 by agar dilution method; assay type: functional; outline: as §1
[6] = system: Aspergillus flavus; assay: Antifungal activity against Aspergillus flavus NCIM 539 by agar dilution method; assay type: functional; outline: as §1
[7] = system: Bacillus subtilis; assay: Antibacterial activity against Bacillus subtilis NCIM 2063 by broth dilution method; assay type: functional; outline: as §2

SMILES	MIC [1]	MIC [2]	MIC [3]	MIC [4]	MIC [5]	MIC [6]	MIC [7]
COC(=O)C1=C(C(=O)OC)N(c2ccc(O)cc2)CN(c2ccc(O)cc2)C1	75 µg/mL (≈ 195 µM)	90 µg/mL (≈ 234 µM)	80 µg/mL (≈ 208 µM)	80 µg/mL (≈ 208 µM)	50 µg/mL (≈ 130 µM)	50 µg/mL (≈ 130 µM)	
COC(=O)C1=C(C(=O)OC)N(c2cccc([N+](=O)[O-])c2)CN(c2cccc([N+](=O)[O-])c2)C1	100 µg/mL (≈ 226 µM)	80 µg/mL (≈ 181 µM)	80 µg/mL (≈ 181 µM)		100 µg/mL (≈ 226 µM)	100 µg/mL (≈ 226 µM)	100 µg/mL (≈ 226 µM)
COC(=O)C1=C(C(=O)OC)N(c2ccccn2)CN(c2ccccn2)C1	25 µg/mL (≈ 70.5 µM)	80 µg/mL (≈ 226 µM)	60 µg/mL (≈ 169 µM)		25 µg/mL (≈ 70.5 µM)	12.5 µg/mL (≈ 35.3 µM)	40 µg/mL (≈ 113 µM)
COC(=O)C1=C(C(=O)OC)N(c2nc3ccc(OC)cc3s2)CN(c2nc3ccc(OC)cc3s2)C1	25 µg/mL (≈ 47.5 µM)	100 µg/mL (≈ 190 µM)	40 µg/mL (≈ 76 µM)		12.5 µg/mL (≈ 23.7 µM)	12.5 µg/mL (≈ 23.7 µM)	25 µg/mL (≈ 47.5 µM)
CCOC(=O)C1=C(C(=O)OCC)N(c2nc3ccc(OC)cc3s2)CN(c2nc3ccc(OC)cc3s2)C1	25 µg/mL (≈ 45.1 µM)	100 µg/mL (≈ 180 µM)	15 µg/mL (≈ 27 µM)		12.5 µg/mL (≈ 22.5 µM)	12.5 µg/mL (≈ 22.5 µM)	20 µg/mL (≈ 36.1 µM)
COC(=O)C1=C(C(=O)OC)N(c2ccccc2)CN(c2ccccc2)C1	50 µg/mL (≈ 142 µM)	90 µg/mL (≈ 255 µM)	60 µg/mL (≈ 170 µM)		25 µg/mL (≈ 70.9 µM)	25 µg/mL (≈ 70.9 µM)	30 µg/mL (≈ 85.1 µM)
COC(=O)C1=C(C(=O)OC)N(c2ccc(Cl)cc2)CN(c2ccc(Cl)cc2)C1	25 µg/mL (≈ 59.3 µM)	100 µg/mL (≈ 237 µM)	60 µg/mL (≈ 142 µM)		25 µg/mL (≈ 59.3 µM)	25 µg/mL (≈ 59.3 µM)	40 µg/mL (≈ 94.9 µM)
CCOC(=O)C1=C(C(=O)OCC)N(c2ccccc2)CN(c2ccccc2)C1	50 µg/mL (≈ 131 µM)	60 µg/mL (≈ 158 µM)	15 µg/mL (≈ 39.4 µM)		25 µg/mL (≈ 65.7 µM)	25 µg/mL (≈ 65.7 µM)	25 µg/mL (≈ 65.7 µM)
CCOC(=O)C1=C(C(=O)OCC)N(c2ccc(Cl)cc2)CN(c2ccc(Cl)cc2)C1	25 µg/mL (≈ 55.6 µM)	80 µg/mL (≈ 178 µM)	15 µg/mL (≈ 33.4 µM)		25 µg/mL (≈ 55.6 µM)	25 µg/mL (≈ 55.6 µM)	25 µg/mL (≈ 55.6 µM)
CCOC(=O)C1=C(C(=O)OCC)N(c2ccc(O)cc2)CN(c2ccc(O)cc2)C1	75 µg/mL (≈ 182 µM)	100 µg/mL (≈ 242 µM)	50 µg/mL (≈ 121 µM)		50 µg/mL (≈ 121 µM)	50 µg/mL (≈ 121 µM)	40 µg/mL (≈ 97 µM)
CCOC(=O)C1=C(C(=O)OCC)N(c2cccc([N+](=O)[O-])c2)CN(c2cccc([N+](=O)[O-])c2)C1	100 µg/mL (≈ 213 µM)	100 µg/mL (≈ 213 µM)	100 µg/mL (≈ 213 µM)		100 µg/mL (≈ 213 µM)	100 µg/mL (≈ 213 µM)	60 µg/mL (≈ 128 µM)
CCOC(=O)C1=C(C(=O)OCC)N(c2ccccn2)CN(c2ccccn2)C1	25 µg/mL (≈ 65.4 µM)	100 µg/mL (≈ 261 µM)	60 µg/mL (≈ 157 µM)		25 µg/mL (≈ 65.4 µM)	12.5 µg/mL (≈ 32.7 µM)	20 µg/mL (≈ 52.3 µM)
CC1(C)S[C@@H]2[C@H](NC(=O)[C@H](N)c3ccccc3)C(=O)N2[C@H]1C(=O)O [AMPICILLIN]		50 µg/mL (≈ 143 µM)	50 µg/mL (≈ 143 µM)	50 µg/mL (≈ 143 µM)			
O=C(O)c1cn(C2CC2)c2cc(N3CCNCC3)c(F)cc2c1=O [CIPROFLOXACIN]			15 µg/mL (≈ 45.3 µM)				25 µg/mL (≈ 75.4 µM)
OC(Cn1cncn1)(Cn1cncn1)c1ccc(F)cc1F [FLUCONAZOLE]	40 µg/mL (≈ 131 µM)				25 µg/mL (≈ 81.6 µM)	25 µg/mL (≈ 81.6 µM)	
Clc1ccc(COC(Cn2ccnc2)c2ccc(Cl)cc2Cl)c(Cl)c1 (stereo not drawn) [MICONAZOLE]	12.5 µg/mL (≈ 30 µM)				12.5 µg/mL (≈ 30 µM)	12.5 µg/mL (≈ 30 µM)	
